Source: ChEMBL document CHEMBL1165950, “Design and synthesis of new potent anticancer pyrazoles with high FLT3 kinase inhibitory selectivity” (Bioorg Med Chem, 2010)

Experiments:
Type in all cases: functional
[1] = system: NCI-H522; experiment: Cytotoxicity against human NCI-H522 cells assessed as cell growth at 100 nM after 48 hrs by sulforhodamine B assay; settings: NCI-H522, 48 h, read-out: Activity
[2] = system: Malme-3M; experiment: Cytotoxicity against human MALME-3M cells assessed as cell growth at 100 nM after 48 hrs by sulforhodamine B assay; settings: read-out: Activity
[3] = system: UACC-257; experiment: Cytotoxicity against human UACC257 cells assessed as cell growth at 100 nM after 48 hrs by sulforhodamine B assay; settings: UACC-257, 48 h, read-out: Activity
[4] = system: MDA-MB-231; experiment: Cytotoxicity against human MDA-MB-231 cells assessed as cell growth at 100 nM after 48 hrs by sulforhodamine B assay; settings: MDA-MB-231, 48 h, read-out: Activity
[5] = system: HOP-62; experiment: Cytotoxicity against human HOP62 cells assessed as cell growth at 1 uM after 48 hrs by sulforhodamine B assay; settings: HOP-62, 48 h, read-out: Activity
[6] = system: ACHN; experiment: Cytotoxicity against human ACHN cells assessed as cell growth at 10 uM; settings: read-out: Activity
Method in brief: (§1)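 Single-dose NCI-60 screen at 10 µM. Cells were grown in RPMI 1640 with 5% FBS and 2 mM L-glutamine, then treated for 48 h at 37 °C. Protein was measured by SRB staining with absorbance at 515 nm. Percentage growth was recorded, and inhibition percentage was calculated as 100 minus growth percentage.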

[7] = system: K562; experiment: Cytotoxicity against human K562 cells assessed as cell growth at 0.001 uM after 48 hrs by sulforhodamine B assay; settings: K562, 48 h, read-out: Activity
[8] = system: SF-295; experiment: Cytotoxicity against human SF295 cells assessed as cell growth at 1 uM after 48 hrs by sulforhodamine B assay; settings: SF-295, 48 h, read-out: Activity
[9] = system: LOX IMVI; experiment: Cytotoxicity against human LOXIMVI cells assessed as cell growth at 1 uM after 48 hrs by sulforhodamine B assay; settings: read-out: Activity
[10] = system: SK-MEL-2; experiment: Cytotoxicity against human SK-MEL-2 cells assessed as cell growth at 1 uM after 48 hrs by sulforhodamine B assay; settings: SK-MEL-2, 48 h, read-out: Activity
[11] = system: COLO 205; experiment: Cytotoxicity against human COLO205 cells assessed as cell growth at 0.01 uM after 48 hrs by sulforhodamine B assay; settings: COLO 205, 48 h, read-out: Activity
Method in brief: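 NCI-60 five-dose screen. Cells were grown in RPMI 1640 with 5% FBS and 2 mM L-glutamine, plated at 5000–40,000 cells/well and preincubated for 24 h. Time-zero plates were TCA-fixed. DMSO-solubilized drug was added at five concentrations (10-fold or ½-log serial dilutions) for 48 h at 37 °C, 5% CO2. Cells were TCA-fixed, stained with 0.4% SRB and read at 515 nm. Percent growth used time-zero, control and test absorbances.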

[12] = system: SK-MEL-28; experiment: Cytotoxicity against human SK-MEL-28 cells assessed as cell growth at 0.01 uM after 48 hrs by sulforhodamine B assay; settings: SK-MEL-28, 48 h, read-out: Activity
[13] = system: SN12C; experiment: Cytotoxicity against human SN12C cells assessed as cell growth at 0.001 uM after 48 hrs by sulforhodamine B assay; settings: read-out: Activity
[14] = Growth inhibition of human […] cells after 48 hrs by sulforhodamine B assay; settings: for CC50: read-out: LC50 (the source's name)
Method in brief: (§2)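 NCI 60-cell screen, five-dose mode. Cells grown in RPMI 1640 with 5% FBS and 2 mM L-glutamine and plated at 5000-40,000 cells/well according to doubling time. After 24 h preincubation, a Tz plate was TCA-fixed. Five concentrations (10-fold or 1/2 log dilutions) were applied for 48 h at 37 °C. SRB staining read at 515 nm. IC50 taken from [(Ti-Tz)/(C-Tz)]×100 = 50.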

[15] = system: NCI-H522; experiment: Growth inhibition of human NCI-H522 cells after 48 hrs by sulforhodamine B assay; settings: NCI-H522, 48 h; for CC50: read-out: LC50 (the source's name); method in brief: as §2
[16] = system: HCT-15; experiment: Growth inhibition of human HCT15 cells after 48 hrs by sulforhodamine B assay; settings: HCT-15, 48 h; for CC50: read-out: LC50 (the source's name); method in brief: as §2
[17] = system: HT-29; experiment: Growth inhibition of human HT-29 cells after 48 hrs by sulforhodamine B assay; settings: HT-29, 48 h; method in brief: as §2
[18] = system: U-251; experiment: Growth inhibition of human U251 cells after 48 hrs by sulforhodamine B assay; settings: U-251, 48 h; for CC50: read-out: LC50 (the source's name); method in brief: as §2
[19] = system: Malme-3M; experiment: Growth inhibition of human MALME-3M cells after 48 hrs by sulforhodamine B assay; settings: for CC50: read-out: LC50 (the source's name); method in brief: as §2
[20] = system: OVCAR-4; experiment: Growth inhibition of human OVCAR4 cells after 48 hrs by sulforhodamine B assay; settings: OVCAR-4, 48 h; for CC50: read-out: LC50 (the source's name); method in brief: as §2
[21] = system: ACHN; experiment: Growth inhibition of human ACHN cells after 48 hrs by sulforhodamine B assay
Method in brief: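 NCI five-dose SRB assay in RPMI 1640 with 5% FBS and 2 mM L-glutamine. Cells were preincubated 24 h, then exposed 48 h at 37 °C to five concentrations (10-fold or half-log serial dilutions from DMSO stocks). TCA fixation, SRB staining, and absorbance at 515 nm followed. IC50 was taken where [(Ti−Tz)/(C−Tz)]×100 = 50, with Tz as time-zero cell density.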

[22] = system: HOP-62; experiment: Cytotoxicity against human HOP62 cells assessed as cell growth at 10 uM; settings: read-out: Activity; method in brief: as §1
[23] = Cytotoxicity against human Hs 578T cells assessed as cell growth at 1 uM after 48 hrs by sulforhodamine B assay; settings: read-out: Activity
[24] = system: T47D; experiment: Cytotoxicity against human T47D cells assessed as cell growth at 1 uM after 48 hrs by sulforhodamine B assay; settings: read-out: Activity
[25] = system: SF-268; experiment: Cytotoxicity against human SF268 cells assessed as cell growth at 10 uM; settings: read-out: Activity
Method in brief: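 NCI-60 screen: cells grown in RPMI 1640 with 5% FBS and 2 mM L-glutamine, plated at 5000–40,000 cells/well according to doubling time, and preincubated 24 h at 37 °C, 5% CO2. The single 10 µM dose (DMSO stock) was added, then incubated 48 h. Cells were TCA-fixed and stained with 0.4% SRB, read at 515 nm, and growth % calculated against time-zero and control plates.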

[26] = system: LOX IMVI; experiment: Cytotoxicity against human LOXIMVI cells assessed as cell growth at 10 uM after 48 hrs by sulforhodamine B assay; settings: read-out: Activity
[27] = system: OVCAR-4; experiment: Cytotoxicity against human OVCAR4 cells assessed as cell growth at 10 uM after 48 hrs by sulforhodamine B assay; settings: OVCAR-4, 48 h, read-out: Activity
[28] = system: SK-OV-3; experiment: Cytotoxicity against human SKOV3 cells assessed as cell growth at 10 uM after 48 hrs by sulforhodamine B assay; settings: SK-OV-3, 48 h, read-out: Activity

`COc1cc(C)cc(-c2c(-c3ccnc(-c4ccc(C(C)=O)cc4)c3)cnn2CC#N)c1` gave a growth at 0.1 µM [1] of 76%, a growth at 0.1 µM [2] of 97% and a growth at 0.1 µM [3] of 81%. It also gave a growth at 0.1 µM [4] of 86%, a growth at 1 µM [5] of 19% and a growth at 10 µM [6] of 70%. For the same molecule, the growth at 0.001 µM [7] was 81%, the growth at 1 µM [8] was 39% and the growth at 1 µM [9] was 19%. It also gave a growth at 1 µM [10] of 34%, a growth at 0.01 µM [11] of 102% and a growth at 0.01 µM [12] of 94%. It also gave a growth at 0.001 µM [13] of 94%, a GI50 [14] of 2.59 µM and a TGI [14] of 9.02 µM. The CC50 [14] was > 100 µM, the GI50 [15] was 1.93 µM and the TGI [15] was 6.96 µM. The CC50 [15] was > 100 µM, the GI50 [16] was 3.14 µM and the TGI [16] was > 100 µM. For the same molecule, the CC50 [16] was > 100 µM, the GI50 [17] was 3.21 µM and the TGI [17] was > 100 µM. The CC50 ([17]; read-out: LC50 (the source's name)) was > 100 µM, the GI50 [18] was 2.89 µM and the TGI [18] was > 100 µM. For the same molecule, the CC50 [18] was > 100 µM, the GI50 [19] was 5.82 µM and the TGI [19] was > 100 µM. For the same molecule, the CC50 [19] was > 100 µM, the GI50 [20] was 5.13 µM and the TGI [20] was > 100 µM. The CC50 [20] was > 100 µM, the GI50 [21] was 3.76 µM and the LC50 (concentration giving 50% net cell kill) [21] was > 100 µM. For the same molecule, the TGI [21] was > 100 µM, the growth at 10 µM [22] was 78.1% and the growth at 1 µM [23] was -23%. The growth at 1 µM [24] was -9%, the growth at 10 µM [25] was 90.5% and the growth at 10 µM [26] was 21%. For the same molecule, the growth at 10 µM [27] was 30% and the growth at 10 µM [28] was 27%.
Work on `COc1cc(C)cc(-c2c(-c3ccnc(-c4ccc(N(C)C)cc4)c3)cnn2CC#N)c1` yielded a growth at 0.1 µM [1] of -47%, a growth at 0.1 µM [2] of 49% and a growth at 0.1 µM [3] of 41%. For the same molecule, the growth at 0.1 µM [4] was -5%, the growth at 1 µM [5] was 31% and the growth at 10 µM [6] was 22.1%. For the same molecule, the growth at 0.001 µM [7] was 104%, the growth at 1 µM [8] was -27% and the growth at 1 µM [9] was 12%. It also gave a growth at 1 µM [10] of 11%, a growth at 0.01 µM [11] of 72% and a growth at 0.01 µM [12] of 20%. It also gave a growth at 0.001 µM [13] of 97%, a GI50 [14] of 0.266 µM and a TGI [14] of 1.96 µM. The CC50 [14] was > 100 µM, the GI50 [15] was 0.027 µM and the TGI [15] was 0.0846 µM. For the same molecule, the CC50 [15] was 3.22 µM, the GI50 [16] was 0.0766 µM and the TGI [16] was > 100 µM. The CC50 [16] was > 100 µM, the GI50 [17] was 0.0377 µM and the TGI [17] was 0.211 µM. The GI50 [18] was 0.178 µM, the TGI [18] was > 100 µM and the CC50 [18] was > 100 µM. For the same molecule, the GI50 [19] was 0.0598 µM, the TGI [19] was > 100 µM and the CC50 [19] was > 100 µM. For the same molecule, the GI50 [20] was 0.27 µM, the TGI [20] was > 100 µM and the CC50 [20] was > 100 µM. For the same molecule, the GI50 [21] was 0.068 µM, the LC50 (concentration giving 50% net cell kill) [21] was > 100 µM and the TGI [21] was > 100 µM. It also gave a growth at 10 µM [22] of 14.9%, a growth at 1 µM [23] of 18% and a growth at 1 µM [24] of 19%. It also gave a growth at 10 µM [25] of 26.4%, a growth at 10 µM [26] of 10% and a growth at 10 µM [27] of 25%. It also gave a growth at 10 µM [28] of 26%.
